The test system of experiment [1] is Rattus norvegicus. Description: Inhibition of pentagastrin stimulated gastric acid secretion in anesthetized rat on iv administration of the compound. It is filed as functional. Particulars: Stomach. In short, it runs like this:
(§1)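 Anaesthetized rat with lumen-perfused stomach; acid secretion induced by pentagastrin; compound given intravenously; inhibition of acid output recorded.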

The subject of experiment [2] is Canis familiaris. The experiment can be described thus: % inhibition of Histamine-stimulated gastric acid secretion in Heidenhain pouch dog at 1 umol/kg on iv administration of the compound. It is filed as functional. The following applies: Canis lupus familiaris, Stomach.
Experiment [3] relates to Canis familiaris. The experiment can be described thus: % inhibition of Histamine-stimulated gastric acid secretion in Heidenhain pouch dog at 4 uM/kg, on peroral administration of the compound. It is filed as functional, Canis lupus familiaris, Stomach. In short, it runs like this: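 Heidenhain pouch dogs with histamine-stimulated acid secretion; compound given orally as a dry powder in a hard gelatin capsule; inhibition of acid secretion measured.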

Experiment [4] has as its target Potassium-transporting ATPase (Sus scrofa, UniProt P19156). Description: Inhibition of K+ stimulated gastric ATPase activity. The class given is tissue-based, Stomach. In short, it runs like this: (§2)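 K+-stimulated ATPase activity measured in a lyophilized gastric vesicle preparation at pH 7; enzyme concentration estimated at around 2 nM from 32P-ATP binding.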
Experiment [5] relates to Canis familiaris. Description: % inhibition of Histamine-stimulated gastric acid secretion in Heidenhain pouch dog at 4 uM/kg. It is filed as functional, Canis lupus familiaris, Stomach.
Experiment [6] concerns Canis familiaris. Description: % inhibition of Histamine-stimulated gastric acid secretion in Heidenhain pouch dog at 1 uM/kg. It is filed as functional, Canis lupus familiaris, Stomach.
The target in experiment [7] is Potassium-transporting ATPase (Sus scrofa) (UniProt P18434+P19156). The experiment can be described thus: Inhibition of K+ stimulated gastric ATPase activity at 100 uM. The class given is tissue-based. Particulars: Stomach. In short, it runs like this: as §2
Experiment [8] deals with Rattus norvegicus. The experiment can be described thus: Inhibition of pentagastrin stimulated gastric acid secretion in anesthetized rat at 10 uM, on iv administration of the compound. It is filed as functional, Stomach. In short, it runs like this:
as §1

Experiment [9] concerns Canis familiaris. The experiment can be described thus: % inhibition of Histamine-stimulated gastric acid secretion in Heidenhain pouch dog at 1 uM/kg, on peroral administration of the compound. It is filed as functional, Canis lupus familiaris, Stomach. Particulars: in the assay text read “on iv administration” for “on peroral administration”.
The subject of experiment [10] is Rattus norvegicus. Description: Inhibition of pentagastrin stimulated gastric acid secretion in anesthetized rat at 10 uM/kg, on iv administration of the compound. The class given is functional, Stomach. Summed up:
as §1

Chain of Potassium-transporting ATPase (P18434 whole entry): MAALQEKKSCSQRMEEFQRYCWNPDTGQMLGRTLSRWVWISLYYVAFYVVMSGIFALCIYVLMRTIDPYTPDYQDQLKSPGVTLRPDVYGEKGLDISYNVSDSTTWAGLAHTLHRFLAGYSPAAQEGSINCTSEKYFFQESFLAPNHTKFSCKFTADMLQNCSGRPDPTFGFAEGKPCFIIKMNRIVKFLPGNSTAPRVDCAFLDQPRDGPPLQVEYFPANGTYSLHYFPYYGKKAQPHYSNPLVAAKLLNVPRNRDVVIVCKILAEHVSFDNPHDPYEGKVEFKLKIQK
Chain of Potassium-transporting ATPase (P19156 whole entry): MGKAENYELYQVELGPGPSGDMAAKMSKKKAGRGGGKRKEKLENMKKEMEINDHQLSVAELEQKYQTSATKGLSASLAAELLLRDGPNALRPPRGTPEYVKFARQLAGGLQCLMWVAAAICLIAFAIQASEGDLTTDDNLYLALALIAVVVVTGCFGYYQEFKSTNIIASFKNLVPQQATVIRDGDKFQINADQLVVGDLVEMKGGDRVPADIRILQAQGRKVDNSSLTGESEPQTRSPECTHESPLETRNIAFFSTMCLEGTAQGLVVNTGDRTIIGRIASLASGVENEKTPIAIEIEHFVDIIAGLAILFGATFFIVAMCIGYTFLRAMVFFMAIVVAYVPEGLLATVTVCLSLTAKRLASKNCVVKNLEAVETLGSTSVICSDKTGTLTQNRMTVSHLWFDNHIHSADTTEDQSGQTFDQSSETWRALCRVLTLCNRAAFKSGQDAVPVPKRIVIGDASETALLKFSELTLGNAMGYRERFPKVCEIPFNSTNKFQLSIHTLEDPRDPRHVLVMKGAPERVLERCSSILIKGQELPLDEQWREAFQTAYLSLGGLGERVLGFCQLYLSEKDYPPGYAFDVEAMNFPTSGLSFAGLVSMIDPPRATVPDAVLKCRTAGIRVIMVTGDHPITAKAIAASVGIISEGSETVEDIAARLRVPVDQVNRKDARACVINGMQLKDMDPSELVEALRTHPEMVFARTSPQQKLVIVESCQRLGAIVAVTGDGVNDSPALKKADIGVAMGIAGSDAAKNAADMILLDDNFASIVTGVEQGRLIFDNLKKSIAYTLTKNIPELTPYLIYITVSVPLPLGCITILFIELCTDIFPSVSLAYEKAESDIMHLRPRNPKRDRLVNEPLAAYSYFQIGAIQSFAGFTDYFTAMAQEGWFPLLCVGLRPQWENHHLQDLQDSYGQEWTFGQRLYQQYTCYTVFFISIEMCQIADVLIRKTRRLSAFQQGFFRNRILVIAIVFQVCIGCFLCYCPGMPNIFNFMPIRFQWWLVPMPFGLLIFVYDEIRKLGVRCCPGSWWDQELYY

With `COc1cccc2c(Nc3ccccc3C)nc(N)nc12`, it took a dose of 7.11 µmol/kg to reach the 50% effect level in experiment [1] (ED50). The inhibition in vivo at 1 µmol/kg in experiment [2] worked out at 39%. In addition, the Inhibition in [3] is recorded as 0%. In experiment [4], this compound gave a 50% inhibitory concentration (IC50) of 0.08 µM.
Take `COc1cccc2c(N(C)c3ccccc3)nc(Nc3ccccc3C)nc12`: the results for the Inhibition in experiment [5] and in [6] were 44% and 79%, respectively. The same compound showed a 50% effective dose (ED50) in [1] of 1.39 µmol/kg. For the same compound, in experiment [4], the IC50 came to 0.042 µM.
Turning to `Cc1ccccc1Nc1ncnc2ccccc12`, the inhibition in experiment [7] amounted to 28%. The compound also returned an Inhibition in experiment [8] of 9%.
On to `Cc1ccccc1Nc1nc(N(C)c2ccccc2)c2sccc2n1`, for which the Inhibition is given as 84% in experiment [9], 50% in experiment [10] and 12% in experiment [3]. The compound also had a 50% inhibitory concentration (IC50) in [4] of 0.019 µM.

The values are drawn from ChEMBL document CHEMBL1128472, “Reversible inhibitors of the gastric (H+/K+)-ATPase. 5. Substituted 2,4-diaminoquinazolines and thienopyrimidines” (J Med Chem, 1995).
